These results are taken from ChEMBL document CHEMBL1158795 (J Nat Prod, 2005).

One may read the IC50 as the concentration that inhibits the measured activity by half. Low values mean greater potency, high ones weaker potency. Usually inhibition stands for the share of the control response that was lost under treatment.

The subject of assay [1] is T47D. Description: Inhibition of hypoxia-induced VEGF expression in human T47D cells at 10 uM after 16 hrs by ELISA. The class given is cell-based. In short, it runs like this: (§1)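 T47D cells given compound for 30 min before hypoxia (1% O2) for 16 h. VEGF protein in cell lysates measured by ELISA, normalized to cellular protein. Representative experiment in triplicate; significance p < 0.05 versus untreated control.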
On the technique in general: An ELISA detects its analyte on a solid surface through an enzyme-linked reagent.

For assay [2], the target named is Aryl hydrocarbon receptor nuclear translocator (Homo sapiens) (UniProt P27540). Description: Inhibition of hypoxia-induced HIF1beta activation in human T47D cells at 10 uM after 4 hrs by Western blotting. The class given is cell-based. In short, it runs like this:
(§2)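 T47D cells exposed to compound 30 min, then hypoxia (1% O2/94% N2/5% CO2) 4 h. Nuclear extracts prepared; HIF-1α probed by Western blot with monoclonal antibody, membrane stripped and reprobed for HIF-1β with monoclonal anti-HIF-1β antibody.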
For orientation: Immunoblotting shows a protein as a band on a membrane.

For assay [3], the target named is T1, Hypoxia inducible factors; HIF-1-alpha, HIF-2-alpha (Homo sapiens, UniProt Q16665+Q99814). Description: Inhibition of hypoxia-induced HIF1 activation in human HeLa cells by luciferase reporter gene assay. The class given is cell-based. Background: A reporter such as luciferase makes a cellular process visible.
In assay [4] the test system is T47D. Description: Inhibition of hypoxia-induced secreted VEGF expression in human T47D cells at 10 uM after 16 by ELISA relative to normoxic control. The class given is functional. A digest of the protocol: (§3)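 T47D cells given compound before hypoxia (1% O2, 16 h). Secreted VEGF protein in conditioned media measured by modified human VEGF ELISA and compared with normoxic control level.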

Assay [5] has as its system T47D. Description: Inhibition of hypoxia-induced secreted VEGF expression in human T47D cells at 0.3 uM after 16 by ELISA. The class given is functional, cell-based. A digest of the protocol: as §3
Assay [6] can be described thus: Inhibition of luciferase expression in TNT T7 coupled reticulocyte lysate system at 10 uM. The class given is functional. A digest of the protocol: (§4)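 Cell-free luciferase expression from Luciferase T7 Control DNA using TNT T7 coupled reticulocyte lysate transcription/translation. Compounds present during reaction; luciferase activity expressed as percentage of untreated control.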

Assay [7] concerns the target Aryl hydrocarbon receptor nuclear translocator (Homo sapiens) (UniProt P27540). Description: Inhibition of hypoxia-induced HIF1beta activation in human T47D cells at 0.3 uM after 4 hrs by Western blotting. The class given is cell-based. In short, it runs like this:
as §2

The subject of assay [8] is T47D. Description: Inhibition of hypoxia-induced secreted VEGF expression in human T47D cells at 3 uM after 16 by ELISA relative to normoxic control. The class given is functional. In short, it runs like this:
as §3

In assay [9] the test system is T47D. Description: Inhibition of hypoxia-induced VEGF expression in human T47D cells at 3 uM after 16 hrs by ELISA. The class given is cell-based. In short, it runs like this:
as §1

In assay [10] the target is T1, Hypoxia inducible factors; HIF-1-alpha, HIF-2-alpha. Description: Inhibition of hypoxia-induced HIF1 activation in human T47D cells after 16 hrs by luciferase reporter gene assay. The class given is cell-based.
Assay [11] deals with T47D. Description: Inhibition of hypoxia-induced VEGF expression in human T47D cells at 0.3 uM after 16 hrs by ELISA. The class given is cell-based. A digest of the protocol:
as §1

In assay [12] the test system is T47D. Description: Inhibition of VEGF protein expression in human T47D cells at 0.3 uM. The class given is functional. In short, it runs like this: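 T47D breast carcinoma cells in DMEM/F12 with 10% FBS, 37 °C. Compound added 30 min before hypoxia (1% O2/94% N2/5% CO2, 16 h). Cell lysate VEGF measured by ELISA and normalised to cellular protein. Secreted VEGF in conditioned medium measured by modified ELISA. Compared with untreated control; one representative experiment in triplicate; significance p < 0.05.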

Assay [13] in a line: Inhibition of luciferase expression in TNT T7 coupled reticulocyte lysate system at 0.3 uM. The class given is functional. A digest of the protocol:
as §4

Assay [14] addresses T1, Hypoxia inducible factors; HIF-1-alpha, HIF-2-alpha. Description: Inhibition of hypoxia-induced HIF1 activation in human T47D cells upto 30 uM after 16 hrs by luciferase reporter gene assay. The class given is cell-based. A digest of the protocol: (§5)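 T47D cells transiently co-transfected with pTK-HRE3-luc and pRL-TK control, preincubated with compounds 30 min at 37 °C, then hypoxia (1% O2/94% N2/5% CO2) 16 h. Firefly luciferase activity normalized to Renilla, expressed as % inhibition versus induced control. Representative experiment, quadruplicate.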

The test system of assay [15] is T47D. Description: Inhibition of hypoxia-induced secreted VEGF expression in human T47D cells at 1 uM after 16 by ELISA. The class given is functional, cell-based. A digest of the protocol: as §3
The target of assay [16] is T1, Hypoxia inducible factors; HIF-1-alpha, HIF-2-alpha. Description: Inhibition of hypoxia-induced HIF1 activation in human T47D cells upto 10 uM by luciferase reporter gene assay. The class given is cell-based. In short, it runs like this: as §5
The subject of assay [17] is T47D. Description: Inhibition of hypoxia-induced VEGF expression in human T47D cells at 1 uM after 16 hrs by ELISA. The class given is cell-based. A digest of the protocol:
as §1

Activity calls are given as the source filed them. The rule behind the calls is not given here.

Chain of Aryl hydrocarbon receptor nuclear translocator (Homo sapiens) (P27540 whole entry): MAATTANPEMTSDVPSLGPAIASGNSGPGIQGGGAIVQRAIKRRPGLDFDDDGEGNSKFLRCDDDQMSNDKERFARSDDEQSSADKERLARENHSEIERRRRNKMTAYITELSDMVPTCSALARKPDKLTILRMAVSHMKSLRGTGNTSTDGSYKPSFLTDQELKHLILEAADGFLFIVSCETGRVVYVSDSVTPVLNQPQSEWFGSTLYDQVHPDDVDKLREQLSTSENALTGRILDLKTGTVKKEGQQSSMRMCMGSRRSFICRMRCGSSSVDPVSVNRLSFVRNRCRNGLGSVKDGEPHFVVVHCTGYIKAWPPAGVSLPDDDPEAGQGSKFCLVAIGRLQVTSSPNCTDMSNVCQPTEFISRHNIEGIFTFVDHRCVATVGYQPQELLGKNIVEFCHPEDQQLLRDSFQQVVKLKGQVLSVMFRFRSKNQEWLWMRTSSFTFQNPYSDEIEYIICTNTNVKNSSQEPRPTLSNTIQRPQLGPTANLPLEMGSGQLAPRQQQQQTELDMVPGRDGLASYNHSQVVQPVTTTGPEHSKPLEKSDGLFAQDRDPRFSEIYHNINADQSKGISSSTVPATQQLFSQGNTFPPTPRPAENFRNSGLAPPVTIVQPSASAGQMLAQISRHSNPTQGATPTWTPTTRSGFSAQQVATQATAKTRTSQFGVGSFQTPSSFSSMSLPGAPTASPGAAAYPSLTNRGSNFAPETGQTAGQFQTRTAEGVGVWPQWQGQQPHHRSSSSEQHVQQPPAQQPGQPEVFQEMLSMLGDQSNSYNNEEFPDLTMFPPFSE

For the molecule `C[C@@H]1C[C@@H]([C@H](O)CC2CC(=O)NC(=O)C2)C(=O)[C@@H](C)C1` [CYCLOHEXIMIDE], the result (in the assay on T47D [1]; in assay [6]) was Active. The outcome (in assay [2]; in the assay with T47D [5]; in assay [7]) was inactive. In assay [3], this molecule yielded an IC50 of 36 nM. Moreover, in the assay with T47D [4], 10 µM produced 43% inhibition.
With `CC[C@H]1CN2CCc3cc(OC)c(OC)cc3[C@@H]2C[C@@H]1C[C@@H]1NCCc2cc(O)c(OC)cc21` [ISOCEPHAELINE], the inhibition at 3 µM in the assay on T47D [8] turned out to be 69%. Moreover, the result in the assay on T47D [9] was Active. The outcome (in assay [2]; with T47D [5]; in [7]) was inactive. Also, the IC50 in [10] came out at 1100 nM.
As to `CC[C@H]1CN2CCc3cc(OC)c(OC)cc3[C@@H]2C[C@@H]1C[C@H]1NCCc2cc(OC)c(OC)cc21` [EMETINE], the outcome in assay [2], in assay [13] and in [7] was inactive. The same molecule had an inhibition with T47D [11] of 69%. Besides, the Activity in the assay with T47D [12] worked out at 58.8 pg/mL. Further, the outcome (in the assay with T47D [5]; in assay [6]) was Active.
As for `CC[C@H]1CN2CCc3cc(OC)c(OC)cc3[C@@H]2C[C@@H]1C[C@@H]1NCCc2cc(O)c(O)cc21`, the result (in assay [2]; in [14]; in [16]; in the assay on T47D [5]; in assay [7]) was inactive. In the assay with T47D [15], the outcome was Active.
In the assay on T47D [17], `CC[C@H]1CN2CCc3cc(O)c(OC)cc3[C@@H]2C[C@@H]1C[C@@]1(O)NCCc2cc(O)c(OC)cc21` [KLUGINE] registered an inhibition of 56%. Further, the outcome (in assay [2]; with T47D [5]; in [13]; in [7]) was inactive. Also, the IC50 in [10] came out at 200 nM. Besides, the result (in the assay on T47D [15]; in assay [6]) was Active.
